The target of assay [1] is Thymidine phosphorylase (Escherichia coli K-12) (UniProt P07650). The assay is described as follows: Inhibition of Escherichia coli thymidine phosphorylase at 100 uM incubated for 20 mins at room temperature followed by 5 mins incubation at 90 degC by HPLC analysis. The essentials:
(§1)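 Enzyme from E. coli, combined with thymidine and orthophosphate in Tris buffer. Phosphonic acid added at 1 mM or 100 μM. Incubated 20 min at room temperature, then 5 min at 90 °C. Thymidine separated from thymine by HPLC and percent inhibition calculated.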

For assay [2] the target is unchanged. The assay is described as follows: Inhibition of Escherichia coli thymidine phosphorylase at 1 mM incubated for 20 mins at room temperature followed by 5 mins incubation at 90 degC by HPLC analysis. In outline: as §1
The next assay has as its target Thymidine phosphorylase (Escherichia coli K-12, UniProt P07650). The assay is described as follows: Competitive inhibition of Escherichia coli thymidine phosphorylase incubated for 20 mins at room temperature followed by 5 mins incubation at 90 degC by Lineweaver-Burk plot analysis.
Assay [3] is described as follows: Inhibition of thymidine phosphorylase.

Each structure is given as a SMILES string.

Thymidine phosphorylase, sequence (P07650 whole entry): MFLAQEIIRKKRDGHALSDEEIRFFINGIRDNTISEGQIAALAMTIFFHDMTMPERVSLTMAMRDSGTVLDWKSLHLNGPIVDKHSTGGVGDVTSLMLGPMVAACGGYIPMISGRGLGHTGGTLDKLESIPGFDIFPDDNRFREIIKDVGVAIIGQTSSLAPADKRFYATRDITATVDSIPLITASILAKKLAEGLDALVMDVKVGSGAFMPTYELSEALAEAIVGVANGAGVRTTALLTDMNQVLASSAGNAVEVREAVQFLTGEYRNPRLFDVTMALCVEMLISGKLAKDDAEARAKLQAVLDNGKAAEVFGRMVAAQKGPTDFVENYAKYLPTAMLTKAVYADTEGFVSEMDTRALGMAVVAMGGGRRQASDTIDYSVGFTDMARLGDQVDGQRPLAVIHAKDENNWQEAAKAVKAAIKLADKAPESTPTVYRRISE
Thymidine phosphorylase (Escherichia coli K-12), sequence (P07650 whole entry, looked up): as the sequence (P07650 whole entry) above

As a reminder, the inhibition is the drop in the measured response relative to a control, in per cent. Broadly, the Ki is a measure of affinity in units of concentration, obtained from inhibition or displacement. A high value points to lower affinity. For `Cc1cn(Cc2cn(CCCCC(F)(F)P(=O)(O)O)nn2)c(=O)[nH]c1=O`, the results for the inhibition in assay [1] and in assay [2] were 68% and 90%, respectively. This compound yielded a Ki at Thymidine phosphorylase of 58 µM. With `Cc1cn(CCCCP(=O)(O)O)c(=O)[nH]c1=O`, the inhibition in assay [1] is 0%; in assay [2], 23%. Turning to `O=P(O)(O)C(F)(F)CCCCn1cc(Cn2cnc3c(O)ncnc32)nn1`, the inhibition in assay [1] was determined as 35%; in assay [2], 76%. For `Nc1nc(O)c2ncn(CCCCC(F)(F)P(=O)(O)O)c2n1`, the inhibition in assay [1] is 34%; in assay [2] it was 74%.

In turn, `Nc1c(Br)c(=O)[nH]c(=O)n1CCCCCCCCP(=O)(O)O` returned an inhibition in assay [1] of 64%. The Ki (in assay [3]; on Thymidine phosphorylase) was 142 µM in each case. Turning to `Cc1cn(CCCCSCCCCC(F)(F)P(=O)(O)O)c(=O)[nH]c1=O`, the inhibition amounted to 40% in assay [1] and 78% in assay [2]. In the case of `Cc1cn(C[C@@H](CF)OCP(=O)(O)O)c(=O)[nH]c1=O`, in assay [3], the inhibition constant Ki turned out to be 2 µM. As to `O=P(O)(O)C(F)(F)CCCCn1cnc2c(O)ncnc21`, the results for the inhibition in assay [1] and in assay [2] were 9% and 25%, respectively.

Take `Cc1cn(CCCCCCCCCC(F)(F)P(=O)(O)O)c(=O)[nH]c1=O`: the inhibition turned out to be 55% in assay [1] and 86% in assay [2]. In the case of `Cc1cn(CCCCC(F)(F)P(=O)(O)O)c(=O)[nH]c1=O`, the results for the inhibition in assay [1] and in assay [2] were 15% and 68%, respectively. Turning to `Nc1nc(O)c2ncn(Cc3cn(CCCCC(F)(F)P(=O)(O)O)nn3)c2n1`, the inhibition in assay [1] was determined as 35%; in assay [2], 76%. For `O=c1[nH]c(=O)n(CCCCC(F)(F)P(=O)(O)O)cc1Br`, the inhibition in assay [1] is 20%; in assay [2], 61%. As to `Cc1cn(CCCCCCCCP(=O)(O)O)c(=O)[nH]c1=O`, the inhibition in assay [1] was determined as 15%. In assay [3], `Cc1cn(C[C@@H](C)OCP(=O)(O)O)c(=O)[nH]c1=O` had a Ki of 2 µM.

Regarding `Cc1cn(CCCSCCCCC(F)(F)P(=O)(O)O)c(=O)[nH]c1=O`, the values for the inhibition in assay [1] and in assay [2] were 43% and 90%, respectively. As to `N=C1CCCN1Cc1[nH]c(=O)[nH]c(=O)c1Cl` [TIPIRACIL], the Ki in assay [3] came out at 0.035 µM. On to `O=P(O)(O)CCCCCCCCn1ccc2c(O)nc(O)nc21`, for which the Ki (in assay [3]; on Thymidine phosphorylase) was 54 µM each time. For the compound `Cc1cn(CC(I)CC(F)(F)P(=O)(O)O)c(=O)[nH]c1=O` (centres undefined), the inhibition in assay [1] was determined as 52%; in assay [2], 95%. `O=c1ccn(Cc2cn(CCCCC(F)(F)P(=O)(O)O)nn2)c(=O)[nH]1`: the inhibition in assay [1] came out at 22%; in assay [2], 79%. As for `Cc1cn(CCCCCCSCCCCC(F)(F)P(=O)(O)O)c(=O)[nH]c1=O`, the inhibition was determined as 38% in assay [1] and 86% in assay [2].

In the case of `O=P(O)(O)C(F)(F)CCCn1cc(Cn2cnc3c(O)ncnc32)nn1`, the inhibition in assay [1] was 29%; in assay [2] it was 69%. On the same counts, the results for `Nc1nc(O)c2ncn(CCCC(F)(F)P(=O)(O)O)c2n1` are 4% and 25%.

With `O=c1ccn(CCCCC(F)(F)P(=O)(O)O)c(=O)[nH]1`, the inhibition in assay [1] stood at 15%; in assay [2], 44%. For `Cc1cn(Cc2cn(CCCC(F)(F)P(=O)(O)O)nn2)c(=O)[nH]c1=O`, the inhibition in assay [1] was 36%; in assay [2] it was 79%. On to `Cc1cn(CCSCCCCC(F)(F)P(=O)(O)O)c(=O)[nH]c1=O`, for which the inhibition in assay [1] was determined as 0%; in assay [2], 36%. Regarding `Cc1cn(CCCCCCCCCCCC(F)(F)P(=O)(O)O)c(=O)[nH]c1=O`, the inhibition was found to be 56% in assay [1] and 88% in assay [2].

As for `Cc1cn(Cc2cn(CC(F)(F)P(=O)(O)O)nn2)c(=O)[nH]c1=O`, the values for the inhibition in assay [1] and in assay [2] were 9% and 29%, respectively. As for `Cc1cn(CCCC(F)(F)P(=O)(O)O)c(=O)[nH]c1=O`, the inhibition was 4% in assay [1] and 51% in assay [2]. For the compound `Nc1[nH]c(=O)[nH]c(=O)c1Br`, the inhibition in assay [1] amounted to 71%; in assay [2] it was 100%. `Cc1cn(CCCCCCCCC(F)(F)P(=O)(O)O)c(=O)[nH]c1=O`: the inhibition in assay [1] worked out at 55%; in assay [2], 85%. As to `Cc1cn(C[C@@H](CO)OCP(=O)(O)O)c(=O)[nH]c1=O`, in assay [3], the Ki was found to be 2 µM.

The values above are taken from ChEMBL document CHEMBL2029293, “Fluorophosphonylated nucleoside derivatives as new series of thymidine phosphorylase multisubstrate inhibitors” (J Med Chem, 2012).
